Data published in ChEMBL document CHEMBL5724801, “EUbOPEN Chemogenomics Library - Multiplex” (2024).
Several values for one entry are separate records, joined by “and”; a condition that tells them apart may be missing. Equal values may be shown once.

What was measured:
[1] = test system: U2OS; assay: Multiplex assay against U2OS; assay type: toxicity, cell-based; details: human
Procedure, shortened: (§1)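 On a CQ1 microscope at 37°C and 5% CO2, live cells were imaged after compound addition. They had been stained at seeding with Hoechst33342, BioTracker Green Microtubule Cytoskeleton Dye, MitoTracker Red and Annexin V Alexa Fluor 680. CellPathfinder machine-learning gating assigned cells to Hoechst high-intensity objects or normal cells, normal cells to healthy, pyknosed or fragmented nuclei, and pyknosed cells to mitotic or apoptotic. Tubulin, mitochondrial-mass and membrane-permeability phenotypes are per cents of healthy-nucleus cells.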

[2] = test system: HEK-293T; assay: Multiplex assay against HEK293T; assay type: toxicity, cell-based; details: human; procedure, shortened: as §1
[3] = 24 h, 1 µM, compound concentration 1 uM
[4] = 24 h, 10 µM, compound concentration 10 uM
[5] = 48 h, 1 µM, compound concentration 1 uM
[6] = 48 h, 10 µM, compound concentration 10 uM
[7] = 12 h, 1 µM, compound concentration 1 uM
[8] = 12 h, 10 µM, compound concentration 10 uM

## O=C(Nc1cc(C(F)(F)F)ccc1N1CCCCC1)c1ccncc1
[1]; [3]
  Population Pyknosed Nuclei (%): 8.01% and 9.95%
  Population Tubulin-Different-Phenotype (%): 1.09% and 0.59%
  Total Cell Count: 512 and 191
[1]; [4]
  Population Apoptotic (%): 35.62% and 25.81%
  Population Fragmented Nuclei (%): 1.19% and 3.28%
  Population Healthy Nuclei (%): 86.37% and 79.78%
  Population Hoechst High Intensity Objects (%): 0%
  Population Membrane Permeable-Phenotype (%): 1.18% and 2.05%
  Population Mitotic Cells (%): 64.38% and 74.19%
  Population Normal (%): 100%
  Population Pyknosed Nuclei (%): 12.44% and 16.94%
  Population Tubulin-Different-Phenotype (%): 5.13% and 1.37%
[1]; [5]
  Population Apoptotic (%): 36.36% and 35.71%
  Population Fragmented Nuclei (%): 3.47% and 3.02%
  Population Healthy Nuclei (%): 86.98% and 88.52%
  Population Hoechst High Intensity Objects (%): 0%
  Population Membrane Permeable-Phenotype (%): 1% and 4.1%
  Population Mitochondria Different-Phenotype (%): 0.37% and 3.75%
  Population Mitotic Cells (%): 63.64% and 64.29%
  Population Normal (%): 100%
  Population Pyknosed Nuclei (%): 9.54% and 8.46%
  Population Tubulin-Different-Phenotype (%): 1.37% and 2.05%
  Total Cell Count: 922 and 331
[1]; [6]
  Population Apoptotic (%): 47.54% and 53.06%
  Population Fragmented Nuclei (%): 2.11% and 4.76%
  Population Healthy Nuclei (%): 86.22% and 78.57%
  Population Hoechst High Intensity Objects (%): 0.19% and 0%
  Population Membrane Permeable-Phenotype (%): 1.66% and 1.73%
  Population Mitotic Cells (%): 52.46% and 46.94%
  Population Normal (%): 99.81% and 100%
  Population Pyknosed Nuclei (%): 11.67% and 16.67%
  Population Tubulin-Different-Phenotype (%): 4.55% and 3.03%
[2]; [7]
  Population Apoptotic (%): 16.06% and 9.24%
  Population Fragmented Nuclei (%): 3.1% and 6.12%
  Population Hoechst High Intensity Objects (%): 0%
  Population Membrane Permeable-Phenotype (%): 0% and 10.53%
  Population Mitochondria Different-Phenotype (%): 30.11% and 10.53%
  Population Mitotic Cells (%): 83.94% and 90.76%
  Population Normal (%): 100%
  Population Pyknosed Nuclei (%): 42.41% and 80.95%
  Total Cell Count: 323 and 147
[2]; [8]
  Population Apoptotic (%): 17.75% and 24.64%
  Population Fragmented Nuclei (%): 2.03% and 4.49%
  Population Healthy Nuclei (%): 48.84% and 17.98%
  Population Hoechst High Intensity Objects (%): 0.29% and 0%
  Population Membrane Permeable-Phenotype (%): 0% and 3.12%
  Population Mitochondria Different-Phenotype (%): 41.07% and 18.75%
  Population Mitotic Cells (%): 82.25% and 75.36%
  Population Normal (%): 99.71% and 100%
  Population Pyknosed Nuclei (%): 49.13% and 77.53%
  Population Tubulin-Different-Phenotype (%): 26.79% and 53.12%
  Total Cell Count: 345 and 178
[2]; [3]
  Population Apoptotic (%): 12.5% and 17.7%
  Population Fragmented Nuclei (%): 1.79% and 1.82%
  Population Healthy Nuclei (%): 72.45% and 29.7%
  Population Hoechst High Intensity Objects (%): 0%
  Population Membrane Permeable-Phenotype (%): 1.48% and 2.04%
  Population Mitochondria Different-Phenotype (%): 13.33% and 12.24%
  Population Mitotic Cells (%): 87.5% and 82.3%
  Population Normal (%): 100%
  Population Pyknosed Nuclei (%): 25.76% and 68.48%
  Population Tubulin-Different-Phenotype (%): 11.36% and 12.24%
[2]; [4]
  Population Apoptotic (%): 30.61% and 27.07%
  Population Fragmented Nuclei (%): 1.11% and 2%
  Population Healthy Nuclei (%): 66.15% and 31.5%
  Population Hoechst High Intensity Objects (%): 0.22% and 0.5%
  Population Membrane Permeable-Phenotype (%): 1.68% and 0%
  Population Mitochondria Different-Phenotype (%): 34.01% and 33.33%
  Population Mitotic Cells (%): 69.39% and 72.93%
  Population Normal (%): 99.78% and 99.5%
  Population Pyknosed Nuclei (%): 32.74% and 66.5%
  Population Tubulin-Different-Phenotype (%): 39.39% and 14.29%
  Total Cell Count: 450 and 201
[2]; [5]
  Population Apoptotic (%): 6.88% and 14.29%
  Population Fragmented Nuclei (%): 2.64% and 3.08%
  Population Healthy Nuclei (%): 85.29% and 66.08%
  Population Hoechst High Intensity Objects (%): 0%
  Population Membrane Permeable-Phenotype (%): 5.84% and 0.67%
  Population Mitochondria Different-Phenotype (%): 15.38% and 28.67%
  Population Mitotic Cells (%): 93.12% and 85.71%
  Population Normal (%): 100%
  Population Pyknosed Nuclei (%): 12.07% and 30.84%
[2]; [6]
  Population Apoptotic (%): 17.89% and 16.19%
  Population Fragmented Nuclei (%): 3.13% and 3.08%
  Population Healthy Nuclei (%): 80.83% and 56.54%
  Population Hoechst High Intensity Objects (%): 0% and 0.76%
  Population Membrane Permeable-Phenotype (%): 5.97% and 2.72%
  Population Mitochondria Different-Phenotype (%): 47.9% and 43.54%
  Population Mitotic Cells (%): 82.11% and 83.81%
  Population Normal (%): 100% and 99.24%
  Population Pyknosed Nuclei (%): 16.04% and 40.38%
  Total Cell Count: 767 and 262
